Data: ChEMBL document CHEMBL3588826, “Chimeric derivatives of functionalized amino acids and α-aminoamides: compounds with anticonvulsant activity in seizure models and inhibitory actions on central, peripheral, and cardiac isoforms of voltage-gated sodium channels” (Bioorg Med Chem, 2015)
Activity calls are given as the source filed them. The calls are words filed in the database; no cut-off is given here.

How the values were obtained:
[1] = Behavioural toxicity in po dosed albino Sprague-Dawley rat measured at 1 hr; format: organism-based; conditions: in vivo
CYP2C8 = target: T1, CYP2C8 (Homo sapiens, UniProt P10632); experiment: Time-dependent inhibition of human CYP2C8 measured after 30 mins preincubation period; format: ADME
T1 sequence (P10632 whole entry): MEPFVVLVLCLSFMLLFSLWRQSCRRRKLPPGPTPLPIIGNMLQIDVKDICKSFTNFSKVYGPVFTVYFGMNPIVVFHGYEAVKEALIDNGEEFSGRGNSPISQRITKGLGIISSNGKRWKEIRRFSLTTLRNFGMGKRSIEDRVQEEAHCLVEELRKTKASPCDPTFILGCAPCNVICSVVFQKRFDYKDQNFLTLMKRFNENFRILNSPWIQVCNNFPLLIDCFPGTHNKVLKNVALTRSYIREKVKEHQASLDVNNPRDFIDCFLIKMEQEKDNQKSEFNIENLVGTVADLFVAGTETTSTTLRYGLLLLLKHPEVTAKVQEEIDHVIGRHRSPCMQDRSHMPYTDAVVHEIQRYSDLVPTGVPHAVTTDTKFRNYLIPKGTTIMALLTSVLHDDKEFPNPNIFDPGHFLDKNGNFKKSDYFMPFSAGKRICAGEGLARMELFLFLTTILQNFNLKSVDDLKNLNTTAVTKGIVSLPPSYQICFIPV
Summary of the method: (§1)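 Test compound at 10 μM against a human CYP450 panel (CYP1A2, 2B6, 2C8, 2C9, 2C19, 2D6, 3A4/5). Direct inhibition was measured, and time-dependent inhibition was measured after a 30-min preincubation.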

[2] = Inhibition of voltage-gated sodium channel in mouse CAD cells assessed as transition of channels to slow-inactivated state measured at -50 mV by whole cell patch-clamp electrophysiology; format: cell-based
Summary of the method: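 CAD cells were grown in Ham's F12/DMEM with 10% FBS at 37 °C and 5% CO2, with native Na+ currents mostly from Nav1.7. Whole-cell voltage clamp at room temperature across a range of concentrations against 0.1% DMSO. IC50 for induction of slow inactivation was taken from concentration-response curves at −50 mV (also at +20 mV).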

[3] = target: Sodium channel protein type 9 subunit alpha (Homo sapiens) (UniProt Q15858); experiment: Inhibition of human Nav1.7 expressed in HEK293 cells assessed as half-maximal voltage for steady state activation at 10 uM by whole cell patch-clamp electrophysiology (reference value: -27.13 +/-4.01 mV); format: cell-based
Rattus norvegicus [4] = species on record: Rattus norvegicus; experiment: Frequency-dependent inhibition of voltage-gated sodium channel in rat embryonic cortical neurons assessed as current amplitude at 10 uM measured at holding potential of -80 mV by whole cell patch-clamp electrophysiology
Summary of the method: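 E19 rat cortical neurons cultured 7–10 days were recorded by whole-cell voltage clamp at room temperature. Compound was at 10 μM versus 0.1% DMSO. A pulse train was applied, and available current was taken as peak current at pulse N divided by peak at pulse 1.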

Cytochrome P450 2B6 = target: T2, Cytochrome P450 2B6 (Homo sapiens, UniProt P20813); experiment: Inhibition of human CYP2B6 at 10 uM; format: ADME; summary of the method: as §1
T2 sequence (P20813 whole entry): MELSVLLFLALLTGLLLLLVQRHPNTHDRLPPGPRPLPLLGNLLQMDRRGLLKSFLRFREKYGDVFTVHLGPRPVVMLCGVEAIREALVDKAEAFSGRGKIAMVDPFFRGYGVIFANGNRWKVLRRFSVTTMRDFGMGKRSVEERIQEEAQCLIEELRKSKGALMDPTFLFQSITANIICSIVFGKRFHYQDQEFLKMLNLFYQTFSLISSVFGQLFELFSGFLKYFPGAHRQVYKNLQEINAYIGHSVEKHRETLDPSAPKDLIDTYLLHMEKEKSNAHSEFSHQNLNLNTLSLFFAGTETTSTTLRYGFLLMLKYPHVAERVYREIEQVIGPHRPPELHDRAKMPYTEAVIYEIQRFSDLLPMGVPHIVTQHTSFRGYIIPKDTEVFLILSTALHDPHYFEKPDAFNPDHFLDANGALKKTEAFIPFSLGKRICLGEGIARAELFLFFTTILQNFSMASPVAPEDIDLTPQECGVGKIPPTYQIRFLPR

CAD = experiment: Effect on steady state activation of voltage-gated sodium channel in mouse CAD cells at 100 nM to 1 uM by whole cell patch-clamp electrophysiology; format: cell-based
Summary of the method: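 CAD cells were recorded by whole-cell voltage clamp at room temperature with several compound concentrations versus 0.1% DMSO. Activation was assessed from conductance, G = I/(Vm − Vrev), versus command voltage. V1/2 and slope were taken from Boltzmann fits to individual recordings and averaged.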

Rattus norvegicus [5] = experiment: Toxicity in po dosed Sprague-Dawley rat assessed as changes in clinical chemistry parameters administered via gavage; format: organism-based; conditions: in vivo
Summary of the method: (§2)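 Non-GLP 7-day repeated-dose study in female Sprague-Dawley rats given oral gavage at 20, 60 and 180 mg/kg/day. Endpoints were weight bearing, gait coordination, respiratory rate, relative organ weights, clinical chemistry and gross pathology, with NOAEL determined.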

[6] = target: Sodium channel protein type 1 subunit alpha (Homo sapiens) (UniProt P35498); experiment: Frequency-dependent inhibition of human Nav1.1 expressed in HEK293 cells assessed as current amplitude at 10 uM by whole cell patch-clamp electrophysiology; format: cell-based
Summary of the method: (§3)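 Stable HEK293 lines expressing hNav1.1, rNav1.3, hNav1.7 or hNav1.5 were recorded by whole-cell voltage clamp at room temperature, with 10 μM compound versus 0.1% DMSO. A 30-pulse train was applied, and the read-out was the fraction of current remaining at the last pulse normalized to the first. Nav1.5 used hyperpolarized protocols.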

[7] = target: T3, Sodium channel protein type 5 subunit alpha (Homo sapiens, UniProt Q14524); experiment: Inhibition of human Nav1.5 expressed in HEK293 cells assessed as transition of channels to slow-inactivated state at 10 uM measured at -50 mV by whole cell patch-clamp electrophysiology; format: cell-based; conditions: hek293, 10 µM
Summary of the method: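 HEK293 cells stably expressing hNav1.1, rNav1.3, hNav1.7 or hNav1.5 were grown in DMEM with 10% FBS. Recordings were whole-cell voltage clamp at room temperature, with 10 μM compound versus 0.1% DMSO. Slow inactivation at −50 mV was calculated as 1 minus normalized peak INa. Nav1.5 used hyperpolarized protocols. Data are from 5–6 cells.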

[8] = target: T3, Sodium channel protein type 5 subunit alpha; experiment: Frequency-dependent inhibition of human Nav1.5 expressed in HEK293 cells assessed as current amplitude at 10 uM by whole cell patch-clamp electrophysiology; format: cell-based; conditions: hek293, 10 µM; summary of the method: as §3
Mus musculus = experiment: Anticonvulsant activity in ip dosed corneal kindled seizure mouse model measured after 0.25 hrs; format: functional
Cytochrome P450 2C9 = Cytochrome P450 2C9 (Homo sapiens, UniProt P11712); experiment: Inhibition of human CYP2C9 at 10 uM; format: ADME; summary of the method: as §1
Rattus norvegicus [9] = experiment: Toxicity in po dosed Sprague-Dawley rat assessed as coordination in gait administered via gavage; format: organism-based; conditions: in vivo; summary of the method: as §2
[10] = target: Sodium channel protein type 3 subunit alpha (Rattus norvegicus) (UniProt P08104); experiment: Inhibition of rat Nav1.3 expressed in HEK293 cells assessed as half-maximal voltage for steady state activation at 10 uM by whole cell patch-clamp electrophysiology (reference value: -29.62 +/-3.59 mV); format: cell-based
[11] = target: T3, Sodium channel protein type 5 subunit alpha; experiment: Inhibition of human Nav1.5 expressed in HEK293 cells assessed as half-maximal voltage for steady state activation at 10 uM by whole cell patch-clamp electrophysiology (reference value: -55.71 +/-3.81 mV); format: cell-based; conditions: hek293, 10 µM

T3 sequence (Q14524 whole entry): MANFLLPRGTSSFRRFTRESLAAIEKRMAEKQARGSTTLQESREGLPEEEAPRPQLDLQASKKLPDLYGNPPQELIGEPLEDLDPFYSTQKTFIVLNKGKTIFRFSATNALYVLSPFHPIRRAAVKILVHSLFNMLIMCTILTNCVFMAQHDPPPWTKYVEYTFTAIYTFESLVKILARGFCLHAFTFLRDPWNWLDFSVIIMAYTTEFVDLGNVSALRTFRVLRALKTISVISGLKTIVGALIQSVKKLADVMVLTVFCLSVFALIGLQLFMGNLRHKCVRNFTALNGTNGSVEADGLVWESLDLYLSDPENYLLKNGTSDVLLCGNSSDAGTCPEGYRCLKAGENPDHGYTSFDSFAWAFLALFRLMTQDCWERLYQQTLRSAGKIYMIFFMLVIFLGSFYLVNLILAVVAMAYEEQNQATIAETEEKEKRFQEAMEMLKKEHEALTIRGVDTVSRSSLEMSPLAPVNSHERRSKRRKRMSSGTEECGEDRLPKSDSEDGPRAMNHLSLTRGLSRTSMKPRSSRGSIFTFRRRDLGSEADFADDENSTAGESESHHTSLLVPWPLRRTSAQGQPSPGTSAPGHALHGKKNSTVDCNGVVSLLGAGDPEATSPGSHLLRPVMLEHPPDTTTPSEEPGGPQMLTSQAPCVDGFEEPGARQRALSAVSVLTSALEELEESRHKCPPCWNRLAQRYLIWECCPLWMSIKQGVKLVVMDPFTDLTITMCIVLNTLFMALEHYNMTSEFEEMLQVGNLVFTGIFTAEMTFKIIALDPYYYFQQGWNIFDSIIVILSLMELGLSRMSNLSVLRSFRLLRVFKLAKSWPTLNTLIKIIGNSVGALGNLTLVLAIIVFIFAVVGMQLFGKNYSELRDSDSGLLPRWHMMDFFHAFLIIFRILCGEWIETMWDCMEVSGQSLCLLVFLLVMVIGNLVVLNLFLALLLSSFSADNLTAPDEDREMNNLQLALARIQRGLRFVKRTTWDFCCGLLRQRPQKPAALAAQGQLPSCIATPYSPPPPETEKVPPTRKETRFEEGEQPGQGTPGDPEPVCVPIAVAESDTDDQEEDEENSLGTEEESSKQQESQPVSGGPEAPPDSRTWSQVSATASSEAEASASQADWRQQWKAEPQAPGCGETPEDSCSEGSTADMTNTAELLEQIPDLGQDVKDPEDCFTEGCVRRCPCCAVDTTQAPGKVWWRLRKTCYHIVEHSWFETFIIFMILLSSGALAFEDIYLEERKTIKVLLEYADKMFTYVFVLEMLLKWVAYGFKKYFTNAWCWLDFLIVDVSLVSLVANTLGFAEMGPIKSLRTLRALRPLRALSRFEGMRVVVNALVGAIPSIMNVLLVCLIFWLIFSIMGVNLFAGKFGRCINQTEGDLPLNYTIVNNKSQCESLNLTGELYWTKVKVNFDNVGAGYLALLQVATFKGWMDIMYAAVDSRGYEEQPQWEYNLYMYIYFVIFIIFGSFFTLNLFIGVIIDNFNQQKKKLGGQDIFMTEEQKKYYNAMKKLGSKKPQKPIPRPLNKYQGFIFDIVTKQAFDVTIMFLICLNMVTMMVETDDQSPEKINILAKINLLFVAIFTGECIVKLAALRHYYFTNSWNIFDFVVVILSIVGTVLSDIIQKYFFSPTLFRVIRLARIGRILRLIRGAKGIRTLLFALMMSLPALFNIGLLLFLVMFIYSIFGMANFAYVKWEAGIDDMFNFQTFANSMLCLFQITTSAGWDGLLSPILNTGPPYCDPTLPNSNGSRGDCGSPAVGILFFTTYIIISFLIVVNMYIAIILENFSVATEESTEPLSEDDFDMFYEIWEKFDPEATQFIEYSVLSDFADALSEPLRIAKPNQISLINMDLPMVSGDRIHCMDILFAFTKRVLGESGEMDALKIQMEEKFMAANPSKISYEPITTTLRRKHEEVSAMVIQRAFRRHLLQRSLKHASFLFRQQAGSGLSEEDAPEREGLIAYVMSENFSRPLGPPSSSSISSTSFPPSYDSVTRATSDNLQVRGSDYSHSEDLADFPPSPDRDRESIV
Sequence of Cytochrome P450 2C9 (P11712 whole entry): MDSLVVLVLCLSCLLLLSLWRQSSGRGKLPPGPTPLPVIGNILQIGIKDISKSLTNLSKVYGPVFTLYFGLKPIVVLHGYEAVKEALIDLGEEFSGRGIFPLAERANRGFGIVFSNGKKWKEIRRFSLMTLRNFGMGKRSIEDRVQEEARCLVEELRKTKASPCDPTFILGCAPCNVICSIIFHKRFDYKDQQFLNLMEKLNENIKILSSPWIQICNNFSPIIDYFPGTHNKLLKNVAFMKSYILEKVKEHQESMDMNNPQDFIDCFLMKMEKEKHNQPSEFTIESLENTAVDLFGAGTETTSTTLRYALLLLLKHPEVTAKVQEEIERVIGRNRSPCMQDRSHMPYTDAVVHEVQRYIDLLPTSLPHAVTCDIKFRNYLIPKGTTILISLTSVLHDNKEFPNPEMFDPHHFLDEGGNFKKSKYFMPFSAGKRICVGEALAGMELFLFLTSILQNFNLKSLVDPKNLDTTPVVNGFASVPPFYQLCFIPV
Sequence of Sodium channel protein type 9 subunit alpha (Homo sapiens) (Q15858 whole entry, looked up): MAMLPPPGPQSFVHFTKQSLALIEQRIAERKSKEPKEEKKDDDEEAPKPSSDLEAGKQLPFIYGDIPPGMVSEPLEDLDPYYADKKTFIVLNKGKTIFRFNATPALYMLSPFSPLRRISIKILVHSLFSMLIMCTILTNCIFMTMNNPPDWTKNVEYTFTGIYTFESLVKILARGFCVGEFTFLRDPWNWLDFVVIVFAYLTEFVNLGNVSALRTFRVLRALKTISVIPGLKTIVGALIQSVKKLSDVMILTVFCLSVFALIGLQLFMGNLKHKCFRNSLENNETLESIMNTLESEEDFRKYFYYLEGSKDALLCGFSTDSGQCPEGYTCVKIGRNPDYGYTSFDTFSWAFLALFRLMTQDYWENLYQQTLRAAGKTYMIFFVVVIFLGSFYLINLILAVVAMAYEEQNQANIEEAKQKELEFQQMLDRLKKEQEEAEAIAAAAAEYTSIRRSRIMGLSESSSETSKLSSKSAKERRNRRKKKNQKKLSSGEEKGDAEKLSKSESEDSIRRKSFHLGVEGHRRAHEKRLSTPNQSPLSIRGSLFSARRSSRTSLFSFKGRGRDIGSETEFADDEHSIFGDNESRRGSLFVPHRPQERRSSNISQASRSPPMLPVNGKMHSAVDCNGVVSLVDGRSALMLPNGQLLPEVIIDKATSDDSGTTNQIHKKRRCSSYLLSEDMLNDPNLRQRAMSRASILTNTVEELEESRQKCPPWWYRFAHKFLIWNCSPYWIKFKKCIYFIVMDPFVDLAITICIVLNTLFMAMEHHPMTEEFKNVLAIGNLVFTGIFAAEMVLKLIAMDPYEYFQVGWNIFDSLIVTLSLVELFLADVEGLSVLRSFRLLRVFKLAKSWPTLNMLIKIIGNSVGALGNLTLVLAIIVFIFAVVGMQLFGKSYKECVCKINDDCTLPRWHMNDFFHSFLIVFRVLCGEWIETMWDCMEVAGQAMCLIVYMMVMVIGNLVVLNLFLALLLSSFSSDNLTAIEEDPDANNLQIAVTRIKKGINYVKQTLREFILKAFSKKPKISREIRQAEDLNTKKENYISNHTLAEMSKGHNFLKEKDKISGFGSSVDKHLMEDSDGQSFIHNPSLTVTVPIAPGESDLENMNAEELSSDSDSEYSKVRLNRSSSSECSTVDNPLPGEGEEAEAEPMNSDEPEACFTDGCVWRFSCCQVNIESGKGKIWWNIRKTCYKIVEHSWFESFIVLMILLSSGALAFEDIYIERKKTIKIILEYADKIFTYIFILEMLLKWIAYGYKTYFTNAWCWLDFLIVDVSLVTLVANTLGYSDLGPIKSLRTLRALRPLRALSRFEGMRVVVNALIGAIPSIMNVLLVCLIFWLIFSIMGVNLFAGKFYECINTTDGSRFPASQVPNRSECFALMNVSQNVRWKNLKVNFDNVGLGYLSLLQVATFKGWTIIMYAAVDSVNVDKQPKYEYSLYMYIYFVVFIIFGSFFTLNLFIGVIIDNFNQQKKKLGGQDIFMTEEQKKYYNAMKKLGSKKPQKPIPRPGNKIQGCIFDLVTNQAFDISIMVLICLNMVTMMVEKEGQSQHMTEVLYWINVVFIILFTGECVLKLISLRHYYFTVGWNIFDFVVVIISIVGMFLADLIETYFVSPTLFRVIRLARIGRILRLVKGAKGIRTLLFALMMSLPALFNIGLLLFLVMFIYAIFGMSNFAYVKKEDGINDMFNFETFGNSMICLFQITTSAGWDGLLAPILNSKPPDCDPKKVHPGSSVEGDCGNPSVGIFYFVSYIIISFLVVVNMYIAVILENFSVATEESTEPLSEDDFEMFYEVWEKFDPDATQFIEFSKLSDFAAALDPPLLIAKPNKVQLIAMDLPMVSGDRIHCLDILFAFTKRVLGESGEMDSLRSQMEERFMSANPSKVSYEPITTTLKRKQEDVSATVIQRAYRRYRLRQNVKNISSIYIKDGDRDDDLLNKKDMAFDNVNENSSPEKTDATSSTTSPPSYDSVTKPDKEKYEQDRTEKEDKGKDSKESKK

COC[C@@H](NC(C)=O)C(=O)NCc1ccc(Oc2cccc(OC(F)(F)F)c2)cc1
TD50 at 1 h [1]: 240 mg/kg | inhibition at 0.5 h (CYP2C8): 16% | IC50 [2]: 700 nM | V1/2 [3]: -25 mV | inhibition (Rattus norvegicus [4]): inactive | inhibition (INH) (Cytochrome P450 2B6): Not Active | Activity (CAD): inactive | Activity (Rattus norvegicus [5]): Toxic | inhibition [6]: inactive | inhibition (INH) [7]: Active | inhibition (INH) [8]: Not Active | ED50 (Mus musculus): 41 mg/kg | inhibition (INH) (Cytochrome P450 2C9): Not Active | Activity (Rattus norvegicus [9]): Toxic | V1/2 [10]: -32.5 mV | V1/2 [11]: -48.99 mV
